We go through one molecule from ChEMBL document CHEMBL1629528 (J Med Chem, 2010).

The nature of series [1]: Half life in Sprague-Dawley rat at 0.5 mg/kg, iv after 24 hrs. The conditions noted are these: in vivo. More on the design: dose 0.5 mg/kg, route intravenous. The format is ADME, organism-based. The essentials:
(§1)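 Male Sprague-Dawley rats given 0.5 mg/kg iv (2 mL/kg, 2.5% DMSO in glucosate solution), n=3, cassette dosing; blood collected at intervals up to 24 h, protein precipitation and LC-MS/MS quantification.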

The nature of series [2]: Oral bioavailability in Sprague-Dawley rat at 1 mg/kg, po after 24 hrs. The format is ADME, organism-based. The settings on record: in vivo. The essentials:
(§2)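 Male Sprague-Dawley rats dosed po at 1 mg/kg (10 mL/kg, 1% DMSO in aqueous 0.5% methocel), n=3, as a cassette with other compounds; blood sampled at intervals up to 24 h and analysed by protein precipitation then LC-MS/MS.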

A short description of series [3]: Clearance in dog at 0.5 mg/kg, iv. The settings on record: in vivo.
A short description of series [4]: AUC (0 to infinity) in Sprague-Dawley rat at 1 mg/kg, po after 24 hrs. The format is ADME, organism-based. The arrangement: time infinity, dose 1 mg/kg, route oral. The conditions noted are these: plasma. In short, it runs like this: as §2
The nature of series [5]: Half life in cynomolgus monkey at 1 mg/kg, iv. The conditions noted are these: in vivo.
Series [6] can be described thus: Half life in dog at 0.5 mg/kg, iv. The settings on record: in vivo.
A short description of series [7]: Ratio of drug level in brain to blood in Sprague-Dawley rat after 1 hr. The format is ADME, tissue-based. The conditions noted are these: read-out: BBR. The essentials: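 Male Sprague-Dawley rats dosed iv at 0.5 mg/kg (2.5% DMSO in glucosate), n=3, as a cassette. At 1 h, CO2 anaesthesia, blood taken by heart puncture and brain removed. Both matrices analysed by protein precipitation and LC-MS/MS.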

The nature of series [8]: Solubility of the compound in fed state simulated intestinal fluid at pH 5.5 at 25 degC. Type of series: physicochemical. The essentials:
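Solubility determined at 25 °C in fed state simulated intestinal fluid at pH 5.5.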

Series [9] in a line: Solubility of the compound in water. Type of series: physicochemical. The essentials: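 Measured on the dihydrochloride salt form, dissolved in water.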
The nature of series [10]: in vivo. The conditions noted are these: cynomolgus monkey, po, 10 mg/kg.
Series [11] can be described thus: in vivo. The settings on record: dog, po, 1 mg/kg.
Series [12] can be described thus: Solubility of the compound in simulated gastric fluid at pH 1.2 at 25 degC. The format is physicochemical.
Series [13] can be described thus: in vivo. The settings on record: dog, plasma, po, 10 mg/kg.
Series [14] is described as follows: Clearance in Sprague-Dawley rat at 0.5 mg/kg, iv after 24 hrs. The format is ADME, organism-based. More on the design: dose 0.5 mg/kg, route intravenous. The conditions noted are these: in vivo. The essentials: as §1
Series [15] can be described thus: in vivo. The conditions noted are these: cynomolgus monkey, plasma, po, 10 mg/kg.
A further series has as its system Rattus norvegicus. In words: Inhibition of 8-OH-DPAT-induced hyperlocomotory activity in Sprague-Dawley rat administered orally 60 mins before 8-OH-DPATchallenge. Type of series: functional. The settings on record: po. In short, it runs like this:
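Male Sprague-Dawley rats (250–350 g) dosed orally (5 mL/kg) at 0.03, 0.1 or 0.3 mg/kg or vehicle, 60 min before sc 8-OH-DPAT 0.2 mg/kg (2 mL/kg). Total distance travelled recorded by infrared sensors over 30 min immediately after; 8–9 rats per group.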

A short description of series [16]: in vivo. The settings on record: dog, po, 10 mg/kg.
A short description of series [17]: Cmax in Sprague-Dawley rat at 1 mg/kg, po after 24 hrs. The format is ADME, organism-based. The arrangement: dose 1 mg/kg, route oral. The settings on record: in vivo. The essentials: as §2
A short description of series [18]: Clearance in cynomolgus monkey at 1 mg/kg, iv. The settings on record: in vivo.
Series [19] in a line: in vivo. The conditions noted are these: cynomolgus monkey, po, 10 mg/kg. The source holds these as a separate data set.

By half-life is commonly meant the time in which the quantity being followed falls by half. What is called bioavailability is the share of a dose that reaches the circulation, judged against a reference dose that is usually intravenous. By clearance is commonly meant a measure of how efficiently the substance is removed, as volume per time. One may read the AUC(0-inf) as total exposure, with the tail of the curve extrapolated. For orientation: solubility means how much of the substance goes into solution per volume. In general, Cmax refers to the highest concentration seen after dosing. In general, ED50 refers to the midpoint of the dose-response relation.

As to `Cc1ccc2c(N3CCN(CCc4cccc(N5CCNC5=O)c4)CC3)cccc2n1.Cl.Cl`, the figures for the half-life in series [1], in [5] and in series [6] were 3.2 h, 5.3 h and 0.8 h, respectively. The bioavailability in series [2] is 58%; in the series “in vivo [11]”, 6%; in “in vivo [19]”, 63%. For the same molecule, the clearance was found to be 60 mL/min/kg in [3], 11 mL/min/kg in [14] and 25 mL/min/kg in series [18]. Further, the AUC(0-inf) is 889 ng·h/mL in series [4], 2550 ng·h/mL in “in vivo [13]” and 4220 ng·h/mL in the series “in vivo [15]”. Also, the Kp at 1 h in [7] is 0.5. Further, the solubility is 500 µg/mL in [8], more than 10000 µg/mL in series [9] and more than 10000 µg/mL in series [12]. Further, the Cmax amounted to 1390 ng/mL in the series “in vivo [10]”, 1300 ng/mL in the series “in vivo [16]” and 122 ng/mL in series [17]. Besides, in the series with Rattus norvegicus, the ED50 is 0.03 mg/kg.
